Screens (PubChem)
Pyk2 oligo antag: antagonists of Pyk2 self-association, primary screen, Q293 cells, FERM NanoBiT luminescence, HTS. AID 1347419, 2020. z-score (the deposit names both 25 µM and 10 µM). hits give low values. 99,000 compounds, 0.83% hits;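 active = Z-score of -3 or lower, scaled per plate to the spread of control and sample wells; inactive = z-score above -3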;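 also: negative z-score means lost luminescence so less FERM oligomerization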
Cav3 T inh: Cav3.2 calcium influx blockers – cell-based, Fluo-4 calcium fluorescence, FDSS, MLSMR library, primary screen | 100,000 compounds, 4% hits | B-score at 10 µM | Cav3.2-expressing cells; hits give low values | AID 449739, 2010 | Voltage-dependent T-type calcium channel subunit alpha-1H (Homo sapiens), O95180;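 active = single-dose well whose peak fluorescence ratio is a statistical outlier from its plate by either plate-standardised score or position-corrected B-score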
E coli WT exp: growth inhibitors of wild-type E. coli, primary screen, strain BW25113, expanded library, OD600. OD600 absorbance. growth inhibition, % at 100 µM. 98,000 compounds, 0.15% hits;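 active = growth inhibition above about 50% at one test dose, limit read from the data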;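 also: growth measured after 20 h incubation at 37 °C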
PostGolgi yeast: phenotypic screen on post-Golgi transport, primary screen | inhibition, % at 10 µM | post-Golgi transport phenotypic cell assay | 98,000 compounds, 0.9% hits;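 also: yeast cells grown in 1536-well plates; yeast grown about 18 h at 30C before absorbance read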
PostGolgi ctrl: growth inhibition of yeast control strain, primary screen, counter-screen for post-Golgi transport modulator project | efflux-deficient yeast background strain, growth absorbance A615, 16 h | inhibition, % at 10 µM | 98,000 compounds, 5% hits | AID 738, 2007
Ecoli tolC: growth inhibitors of E. coli tolC mutant, primary screen, strain BW25113 ΔtolC::kan, 384-well; OD615; growth inhibition, % at 10 µM (by protocol); 65,000 compounds, 2.2% hits; AID 573, 2007;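 active = growth inhibition at or above a cutoff equal to the mean over every tested compound plus 3 SD, cut at about 60% in these data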;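 also: growth measured after 20 h incubation at 37 °C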
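Test system: E. coli BW25113 ΔtolC::kan bacteria; incubation: 37 °C, 20 h exposure; medium: LB broth supplemented with 50 µg/mL kanamycin; read-out basis: percent growth inhibition; signal: A615 absorbance measurement; compound: 10 µM final, single dose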
Numbers stand for hits; . = inactive; / = no result given. Rows were chosen to be rich in hits. Some 8.7% of all compounds tested hit in one or more screens of this group. Rule as the data show it, unless noted: active = inhibition above about 30%; inactive = the rest.

SMILES	Pyk2 oligo antag	Cav3 T inh	E coli WT exp	PostGolgi yeast	PostGolgi ctrl	Ecoli tolC
O=C(Nc1ccc(Cl)cc1)OCc1cn(-c2ccc(Cl)cc2)nn1	.	-4.54	.	.	.	/
CC(=O)Nc1nonc1-n1nnc(C(=O)NCc2ccccc2)c1C	.	.	.	.	.	.
CCN(CC)C(c1ccc(F)cc1)c1nnnn1C1CCCCC1 (configuration not stated)	.	-5.02	.	.	.	.
CCOc1ccc(/C(O)=C2/C(=O)C(=O)N(CC3CCCO3)C2c2ccco2)cc1 (configuration not stated)	.	.	/	/	/	/
CCCCCCc1cc2cc(-c3nnc(-c4ccccc4O)o3)c(=O)oc2cc1O	.	-3.5	.	.	.	.
CCN(CC)c1ccc(NC(=O)c2cccnc2)cc1	.	.	.	.	.	/
CN1CCN(S(=O)(=O)c2ccc(NC(=O)C(C)(C)C)cc2)CC1	.	-5.7	.	.	.	/
CC(Oc1ccccc1)c1ccnn1S(C)(=O)=O (configuration not stated)	.	.	.	.	.	/
CN(CCC#N)CC(=O)Nc1ccc(NC(=O)CN(C)CCC#N)cc1	.	.	.	.	.	.
COc1ccc(OC)c(/C=N/NC(=O)c2cc(-c3ccc(C)o3)nc3ccccc23)c1	.	/	/	/	/	/
COC(=O)C1=C(C)N=C2SC(C)C(=O)N2C1c1cccs1 (configuration not stated)	.	.	.	.	.	.
CCn1c2ccccc2c2cc(NC(=O)CCCN3C(=O)CCC3=O)ccc21	.	.	.	.	.	.
CCOc1ccc(N=C2NC(=O)S/C2=C\c2ccc(OC)cc2)cc1	.	.	.	.	.	/
CCOC(=O)CSc1nc2ccccc2c(=O)n1CC	.	.	.	.	.	.
O=C(Nc1cccc2c1CCCC2)c1ccncc1	.	.	/	/	/	/
O=C1CC(c2cc(Br)ccc2F)c2cc3c(cc2N1)CCC3 (configuration not stated)	.	.	.	.	35	/
Cc1cc(C)c(Cn2cnc(-c3ccc([N+](=O)[O-])cc3)c2)c(C)c1	.	.	.	.	32.5	/
COc1ccc(N=C2S/C(=C\c3ccc(N4CCOCC4)o3)C(=O)N2CCc2c[nH]c3ccccc23)cc1	.	.	.	.	32	/
OC1CN=C2C=CC=CN2C1 (configuration not stated)	.	-7.36	.	.	.	.
O=C(CN1CCCCCC1)NCCc1ccc(F)cc1	.	.	.	.	.	.
Cc1ccc(OCC(=O)N/N=C/c2ccc([N+](=O)[O-])o2)cc1	.	.	.	.	.	/
Cc1ccc(CSCC(=O)N/N=C/c2sccc2C)cc1	.	-4.9	.	.	.	/
Cc1cc(Cl)ccc1NC(=O)CN1CCC(C(O)(c2ccccc2)c2ccccc2)CC1	.	-4.3	.	.	.	/
Cc1ccc(S(=O)(=O)N/N=C/c2cccn2-c2ccc(Cl)cc2)cc1	.	-4.3	.	.	.	/
CCn1c(SCC(=O)OC2CCCCC2)nc2ccccc2c1=O	.	.	.	.	.	72
SMILES	Pyk2 oligo antag	Cav3 T inh	E coli WT exp	PostGolgi yeast	PostGolgi ctrl	Ecoli tolC
CC(=O)Nc1cccc(NC(=O)c2oc3ccccc3c2C)c1	/	/	.	.	.	67
CCOC(=O)c1ccc(NC(=O)CCNC(=O)c2ccc([N+](=O)[O-])cc2)cc1	.	/	/	/	/	/
O=C(OCc1cccs1)c1ccccc1NS(=O)(=O)c1ccc2c(c1)OCCO2	.	-4.8	.	.	.	.
Cc1ccc(CNC(=O)C(=O)NCC2OCCN2C(=O)c2ccc(Cl)cc2)cc1 (configuration not stated)	/	-4.4	/	/	/	/
COc1ccc2nc(NC(=O)Cc3ccc(OC)c(S(=O)(=O)N4CCOCC4)c3)sc2c1	.	.	.	.	.	.
CC(=O)N[C@H]1C[C@@H]1c1ccccc1	.	.	.	.	.	.
O=[N+]([O-])c1ccccc1N/N=C/c1c[nH]c2ccccc12	.	.	.	.	.	/
CCOC(=O)C1CCCN(C(=O)c2cc3c(C)nc4ccccc4c3o2)C1 (configuration not stated)	.	.	.	.	.	.
O=C1CN(C(=O)c2cc(Br)c(Br)s2)c2ccccc2N1	.	-5.6	.	.	37	/
COC(=O)C(C)N(C(=O)c1ccc(Cl)cc1)c1c(C)cccc1C (configuration not stated)	.	-6.6	.	.	.	/
O=C(C1CCN(S(=O)(=O)c2ccc(F)cc2)CC1)N1CCOCC1	.	.	.	.	.	.
CCC(C(=O)N1CCN(c2cccc(Cl)c2)CC1)c1ccccc1 (configuration not stated)	.	-5.3	.	.	.	100
COc1ccc(C(c2nnnn2C(C)(C)C)N2CCN(c3nc4ccccc4s3)CC2)cc1OC (configuration not stated)	.	-4.03	.	.	.	.
O=C(COC(=O)CCCc1c[nH]c2ccccc12)Nc1ccc2c(c1)OCO2	.	.	.	.	.	.
Cc1ccc(-c2nc3cc(NS(=O)(=O)c4ccc(C)cc4)ccc3o2)cc1	.	.	.	.	58.8	/
CCCc1nc2oc3cc(OC)ccc3c(=O)c2c(=O)n1Cc1ccco1	.	.	.	.	.	61
Cc1ccc(NC(=S)c2nc3ccccc3[nH]2)cc1	.	.	.	.	51	/
Cc1cccc(C(=O)Nc2ccccc2SCC2CSc3nc4ccccc4c(=O)n32)c1 (configuration not stated)	.	/	.	.	.	/
O=C(Nc1ccc(S(=O)(=O)N2CCCCC2)cc1)c1ccc(CN2CCc3ccccc3C2)cc1	.	.	.	.	54	/
O=C(COC(=O)c1ccccc1NC(=O)c1ccco1)Nc1ccc2c(c1)OCO2	-3.75	.	.	.	.	.
Clc1ccc(OCc2nnc(-c3ccccc3Br)o2)c(Cl)c1	.	.	.	.	.	.
O=C(c1c(Cl)nc2sccn12)N1CCN(c2cccc(Cl)c2)CC1	.	.	.	.	.	.
CCC(=O)N1CCc2cc(S(=O)(=O)N(CC)c3cccc(C)c3)ccc21	.	.	.	.	.	.
CCOc1ccc(S(=O)(=O)N2c3ccccc3CC2C)cc1 (configuration not stated)	.	-3.57	.	.	.	/
CC(Sc1nnc(-c2ccc(O)cc2)o1)C(=O)Nc1cccc2ccccc12 (configuration not stated)	.	.	.	.	.	.
CCn1c(=NC(=O)CSC(C)=O)sc2cc(F)ccc21	.	-11	.	.	.	.
